Reference: ChEMBL document CHEMBL1770120 (Eur J Med Chem, 2011)

Experiments:
[1] = AUC (0 to t) in Sprague-Dawley rat at 5 mg/kg, iv by LC-MS/MS analysis; type: ADME, organism-based; design: dose 5 mg/kg, route intravenous; settings: plasma
Outline: (§1)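 Male Sprague-Dawley rats (200–220 g), five per group, fasted from the evening before dosing until 2 h post-dose. Single i.v. dose of 5 mg/kg in cremophor:ethanol (1:1) diluted with sterile 0.154 M NaCl, given at 10 ml/kg. Plasma sampled 5–1440 min. Plasma kept at -20 °C and assayed by LC-MS-MS after liquid–liquid extraction. Parameters from mean plasma concentrations by non-compartmental analysis.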

[2] = Half life in Sprague-Dawley rat plasma at 5 mg/kg, iv by LC-MS/MS analysis; type: ADME, organism-based; design: dose 5 mg/kg, route intravenous; outline: as §1
[3] = Cytotoxicity against multidrug-resistant human HL60OR-0604-2 cells after 72 hrs by SRB assay; type: functional, cell-based
Outline: (§2)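 Cells grown in RPMI 1640 with 10% FBS at 37 °C under 5% CO2 and seeded at 0.4–1.0 × 10^4 cells/well. Compounds added after 24 h from DMSO stock, at least five concentrations, final DMSO ≤0.1%. Exposure 72 h. Growth read by SRB staining at OD 520 nm. Three experiments, each in quadruplicate. IC50 taken from survival (%) versus concentration curves.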

[4] = Total plasma clearance in Sprague-Dawley rat at 5 mg/kg, iv by LC-MS/MS analysis; type: ADME, organism-based; design: dose 5 mg/kg, route intravenous; outline: as §1
[5] = Mean residence time in Sprague-Dawley rat at 5 mg/kg, iv by LC-MS/MS analysis; type: ADME, organism-based; design: dose 5 mg/kg, route intravenous; settings: in vivo; outline: as §1
[6] = Cytotoxicity against human KB-0528 cells after 72 hrs by SRB assay; type: functional, cell-based; settings: KB-0528, 72 h; outline: as §2
[7] = Apparent volume of distribution in Sprague-Dawley rat at 5 mg/kg, iv by LC-MS/MS analysis; type: ADME, organism-based; design: dose 5 mg/kg, route intravenous; settings: in vivo, read-out: Vz; outline: as §1
[8] = Cytotoxicity against human HL60-0607-2 cells after 72 hrs by SRB assay; type: functional, cell-based; outline: as §2
[9] = AUC (0 to infinity) in Sprague-Dawley rat at 5 mg/kg, iv by LC-MS/MS analysis; type: ADME, organism-based; design: time infinity, dose 5 mg/kg, route intravenous; settings: plasma; outline: as §1
[10] = Cytotoxicity against multidrug-resistant human KBR-0602 cells after 72 hrs by SRB assay; type: functional, cell-based; settings: KBR-0602, 72 h; outline: as §2
[11] = Cytotoxicity against multidrug-resistant human KBR-0530 cells after 72 hrs by SRB assay; type: functional, cell-based; settings: KBR-0530, 72 h; outline: as §2
[12] = Ratio of compound IC50 to docetaxel IC50 for human HL60-0607-2 cells; type: functional
[13] = Intrinsic clearance in human liver microsomes; type: ADME, Microsome
Outline: (§3)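 Test compound at 5 µmol/L with pooled human liver microsomes (0.5 mg/mL) and 1 mM NADPH in 0.1 M potassium phosphate buffer, pH 7.4, at 37 °C. Reactions stopped with acetonitrile at 0, 5, 10, 15, 30 and 60 min. Samples extracted with n-hexane:dichloromethane:isopropanol and spun to remove protein. Remaining parent measured by HPLC-MS (ESI positive).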

[14] = (§4) Half life in human liver microsomes; type: ADME, Microsome; settings: liver microsomes; outline: as §3
[15] = (§5) Metabolic stability in human liver microsomes assessed as unchanged remaining compound after 60 mins; type: ADME, Microsome; settings: liver microsomes, read-out: Stability; outline: as §3
[16] = Ratio of compound IC50 to docetaxel IC50 for human HL60OR-0604-2 cells; type: functional
Liver microsomes [17] = experiment: as §4; type: ADME, Microsome; settings: microsomes; outline: as §3
Liver microsomes [18] = experiment: as §5; type: ADME, Microsome; settings: microsomes, 1 h; outline: as §3

Row | Structure (SMILES) | AUC(0-t) [1] | half-life [2] | clearance [4] | MRT [5] | Vd [7] | AUC(0-inf) [9] | CLint scaled [13] | half-life [14] | remaining at 1 h [15] | t1/2 (Liver microsomes [17]) | Stability (Liver microsomes [18]) | IC50 [3] | IC50 [6] | IC50 [8] | IC50 [10] | IC50 [11] | Ratio IC50 [12] | Ratio IC50 [16]
1 | CC(=O)O[C@@]12CO[C@@H]1C[C@H](O)[C@@]1(C)C(=O)[C@H](O)C3=C(C)[C@@H](OC(=O)[C@H](O)[C@@H](NC(=O)OC(C)(C)C(F)F)c4ccccc4)C[C@@](O)([C@@H](OC(=O)c4ccccc4)[C@H]21)C3(C)C | 2860 ng·h/mL | 7.69 h | 29.8 mL/min/kg | 2.76 h | 20.2 L/kg | 2930 ng·h/mL |  |  |  |  |  | 0.554 nM | 0.282 nM | 0.176 nM | 0.369 nM | 0.332 nM |  | 
2 | CC(=O)O[C@@]12CO[C@@H]1C[C@H](O)[C@@]1(C)C(=O)[C@H](O)C3=C(C)[C@@H](OC(=O)[C@H](O)[C@@H](NC(=O)OC(C)(C)C(F)(F)F)c4ccccc4)C[C@@](O)([C@@H](OC(=O)c4ccccc4)[C@H]21)C3(C)C | 3860 ng·h/mL | 9.91 h | 21 mL/min/kg | 2.32 h | 18.1 L/kg | 3960 ng·h/mL |  |  |  |  |  | 0.41 nM | 0.0834 nM | 0.263 nM | 0.626 nM | 0.694 nM |  | 
3 | CC(=O)O[C@@]12CO[C@@H]1C[C@H](O)[C@@]1(C)C(=O)[C@H](O)C3=C(C)[C@@H](OC(=O)[C@H](O)[C@@H](NC(=O)OC(C)(C)C(F)F)c4ccccc4)C[C@@](O)([C@@H](OC(=O)c4cccc(F)c4)[C@H]21)C3(C)C | 1930 ng·h/mL | 10.2 h | 42.5 mL/min/kg | 2.4 h | 36.2 L/kg | 1990 ng·h/mL |  |  |  |  |  | 0.584 nM |  | 0.183 nM | 0.182 nM | 0.161 nM |  | 
4 | CC(=O)O[C@@]12CO[C@@H]1C[C@H](O)[C@@]1(C)C(=O)[C@H](O)C3=C(C)[C@@H](OC(=O)[C@H](O)[C@@H](NC(=O)OC(C)(C)CF)c4ccccc4)C[C@@](O)([C@@H](OC(=O)c4ccccc4)[C@H]21)C3(C)C | 914 ng·h/mL | 12.2 h | 84.8 mL/min/kg | 5.62 h | 89.7 L/kg | 994 ng·h/mL |  |  |  |  |  | 0.958 nM | 0.506 nM | 0.156 nM | 0.792 nM | 0.0322 nM |  | 

The next lines start with results.

Row | AUC(0-t) [1] | half-life [2] | clearance [4] | MRT [5] | Vd [7] | AUC(0-inf) [9] | CLint scaled [13] | half-life [14] | remaining at 1 h [15] | t1/2 (Liver microsomes [17]) | Stability (Liver microsomes [18]) | Structure (SMILES) | IC50 [3] | IC50 [6] | IC50 [8] | IC50 [10] | IC50 [11] | Ratio IC50 [12] | Ratio IC50 [16]
5 | 3870 ng·h/mL | 8.5 h | 21.3 mL/min/kg | 2.78 h | 15.8 L/kg | 3980 ng·h/mL | 0.36 mL/min/kg | 57.8 h | 88.5% |  |  | CC(=O)O[C@@]12CO[C@@H]1C[C@H](O)[C@@]1(C)C(=O)[C@H](O)C3=C(C)[C@@H](OC(=O)[C@H](O)[C@@H](NC(=O)OC(C)(C)C(F)(F)F)c4ccc(F)cc4)C[C@@](O)([C@@H](OC(=O)c4ccccc4)[C@H]21)C3(C)C | 0.0155 nM | 0.0259 nM | 0.000358 nM | 0.432 nM | 0.332 nM | 20 | 10
6 | 3150 ng·h/mL | 13.4 h | 25.2 mL/min/kg | 4.28 h | 27.4 L/kg | 3360 ng·h/mL | 3.41 mL/min/kg |  |  | 6.08 h | 72.4% | CC(=O)O[C@@]12CO[C@@H]1C[C@H](O)[C@@]1(C)C(=O)[C@H](O)C3=C(C)[C@@H](OC(=O)[C@H](O)[C@@H](NC(=O)OC(C)(C)C(F)F)c4ccc(F)cc4)C[C@@](O)([C@@H](OC(=O)c4ccccc4)[C@H]21)C3(C)C | 2.08 nM | 0.397 nM | 0.0168 nM | 0.885 nM | 0.321 nM |  | 
7 | 646 ng·h/mL | 7.37 h | 125 mL/min/kg | 3.34 h | 78.8 L/kg | 667 ng·h/mL |  |  |  |  |  | CC(=O)O[C@@]12CO[C@@H]1C[C@H](O)[C@@]1(C)C(=O)[C@H](O)C3=C(C)[C@@H](OC(=O)[C@H](O)[C@@H](NC(=O)OC(C)(C)C)c4ccccc4)C[C@@](O)([C@@H](OC(=O)c4ccccc4)[C@H]21)C3(C)C.O.O.O [DOCETAXEL] | 0.114 nM | 0.454 nM | 0.0115 nM | 0.234 nM | 0.132 nM |  | 
8 | 3870 ng·h/mL | 7.62 h | 21.3 mL/min/kg | 2.13 h | 13.7 L/kg | 3940 ng·h/mL |  |  |  |  |  | CC(=O)O[C@@]12CO[C@@H]1C[C@H](O)[C@@]1(C)C(=O)[C@H](O)C3=C(C)[C@@H](OC(=O)[C@H](O)[C@@H](NC(=O)OC(C)(C)C(F)(F)F)c4ccccc4)C[C@@](O)([C@@H](OC(=O)c4cccc(F)c4)[C@H]21)C3(C)C | 0.191 nM | 0.21 nM | 0.0547 nM | 0.149 nM | 0.108 nM |  | 
9 | 2190 ng·h/mL | 6.8 h | 37.7 mL/min/kg | 2.3 h | 22.7 L/kg | 2240 ng·h/mL |  |  |  |  |  | CC(=O)O[C@@]12CO[C@@H]1C[C@H](O)[C@@]1(C)C(=O)[C@H](O)C3=C(C)[C@@H](OC(=O)[C@H](O)[C@@H](NC(=O)OC(C)(C)CF)c4ccccc4)C[C@@](O)([C@@H](OC(=O)c4cccc(F)c4)[C@H]21)C3(C)C | 2.97 nM | 0.248 nM | 0.00111 nM | 0.205 nM | 0.0669 nM |  | 
10 | 1640 ng·h/mL | 5.06 h | 50.3 mL/min/kg | 2.13 h | 22 L/kg | 1660 ng·h/mL | 8.62 mL/min/kg |  |  | 2.407 h | 53.8% | CC(=O)O[C@@]12CO[C@@H]1C[C@H](O)[C@@]1(C)C(=O)[C@H](O)C3=C(C)[C@@H](OC(=O)[C@H](O)[C@@H](NC(=O)OC(C)(C)CF)c4ccc(F)cc4)C[C@@](O)([C@@H](OC(=O)c4ccccc4)[C@H]21)C3(C)C | 0.51 nM | 0.915 nM | 0.14 nM | 0.195 nM | 0.232 nM |  | 
